{"data": "Results of several laboratories", "LRRK2": "Leucine-rich repeat serine/threonine-protein kinase 2 (LRRK2, Homo sapiens, UniProt Q5S007)", "LRRK2 G2019S": "Leucine-rich repeat serine/threonine-protein kinase 2 (LRRK2, Homo sapiens, UniProt Q5S007, G2019S)", "note": "Compare with care: the assays were run in different laboratories."}
{"Compound": "c1cnn2ncc(-c3ccnc(N4CCC45COC5)n3)c2c1", "target": "LRRK2", "test": "binding", "conditions": "1 µM", "remaining binding [%]": 35}
{"Compound": "CCS(=O)(=O)c1cc2cc(C[C@](O)(CC(C)(C)c3ccc(F)cc3C(N)=O)C(F)(F)F)[nH]c2cn1", "target": "LRRK2", "test": "cell-free assay, competition with immobilised ligand", "conditions": "1 µM", "remaining binding [%]": 100}
{"Compound": "O=C(NCCCN1CCOCC1)c1ccc(Nc2ncc(Cl)c(-c3ccc(Cl)s3)n2)cc1", "target": "LRRK2 G2019S", "test": "binding, competition with immobilised ligand", "conditions": "1 µM", "remaining binding [%]": 10}
{"Compound": "C[C@H]1CCN(c2nccc(-c3cnn4ncccc34)n2)C1", "target": "LRRK2", "test": "binding", "conditions": "1 µM", "remaining binding [%]": 67}
{"Compound": "COc1cnc(Nc2cccc(S(N)(=O)=O)c2)nc1N1CCN(c2ccccc2)C(=O)C1", "target": "LRRK2 G2019S", "test": "binding, competition with immobilised ligand", "conditions": "1 µM", "remaining binding [%]": 100}
{"Compound": "O=C(NCCCN1CCOCC1)c1ccc(Nc2nccc(-c3cc4ccccc4s3)n2)cc1", "target": "LRRK2", "test": "binding, competition with immobilised ligand", "conditions": "1 µM", "remaining binding [%]": 63}
{"Compound": "CN(C)c1nccc(-c2cnc3ncccn23)n1", "target": "LRRK2", "test": "binding", "conditions": "1 µM", "remaining binding [%]": 61}
{"Compound": "COc1ncc2cc3ccccc3nc2c1C#N", "target": "LRRK2", "test": "cell-free assay, competition with immobilised ligand", "conditions": "5 µM", "remaining binding [%]": 100}
{"Compound": "CCC(=O)N[C@@H]1CC[C@H](C(=O)N(C)c2ccc(-c3nc4ccccc4o3)cc2)C1", "target": "LRRK2 G2019S", "test": "cell-free assay, competition with immobilised ligand", "conditions": "1 µM", "remaining binding [%]": 100}
{"Compound": "FC(F)(F)Oc1cccc(-c2cnc3ccc(-c4ccncc4)nn23)c1", "target": "LRRK2", "test": "cell-free assay, competition with immobilised ligand", "conditions": "5 µM", "remaining binding [%]": 52}
{"Compound": "C[C@@H]1CN(c2cc(-c3nn(C)c4ccc(OC5(C)CC5)cc34)ncn2)C[C@H](C)O1", "target": "LRRK2", "test": "binding, competition with immobilised ligand", "conditions": "1 µM", "remaining binding [%]": 22}
{"Compound": "O=C(NCC1CCOCC1)c1n[nH]cc1NC(=O)c1c(F)cccc1F", "target": "LRRK2", "test": "binding, competition with immobilised ligand", "conditions": "1 µM", "remaining binding [%]": 76}
{"Compound": "CC1CCCN1c1nccc(-c2cnn3ncccc23)n1 (centres unmarked)", "target": "LRRK2 G2019S", "test": "binding", "conditions": "1 µM", "remaining binding [%]": 100}
{"Compound": "Cc1cc(-n2nc(Cc3cc(F)cc(C(F)(F)F)c3)nc2C)ccc1C(N)=O", "target": "LRRK2 G2019S", "test": "cell-free assay, competition with immobilised ligand", "conditions": "1 µM", "remaining binding [%]": 100}
{"Compound": "CNC(=O)[C@@H]1CC[C@@H](n2c(-c3ccc4cnccc4c3)nc3ccc(C(=O)NCc4cccc(C(N)=O)c4)cc32)C1", "target": "LRRK2", "test": "binding, competition with immobilised ligand", "conditions": "1 µM", "remaining binding [%]": 100}
{"Compound": "C=CC(=O)N1CCC(C(=O)NCC(=O)N2CCN(c3nc(-c4cnc(N)nc4C(F)F)nc(N4CCOCC4)n3)CC2)CC1", "target": "LRRK2 G2019S", "test": "binding, competition with immobilised ligand", "conditions": "1 µM", "remaining binding [%]": 79}
{"Compound": "CN1CCN(c2ccc(Nc3nccc(-c4ccccc4)n3)cc2C(F)(F)F)CC1", "target": "LRRK2 G2019S", "test": "binding", "conditions": "10 µM", "remaining binding [%]": 100}
{"Compound": "O=C(c1ccc(Nc2ncc(Cl)c(-c3cc4ccccc4s3)n2)cc1)N1CCC(N2CCCC2)CC1", "target": "LRRK2 G2019S", "test": "binding, competition with immobilised ligand", "conditions": "1 µM", "remaining binding [%]": 5.9}
{"Compound": "CCN1CCN(Cc2ccc(C(=O)Nc3ccc(C)c(Oc4ccc5c(c4)CC(=O)N5)c3)cc2C(F)(F)F)CC1", "target": "LRRK2 G2019S", "test": "binding, competition with immobilised ligand", "conditions": "1 µM", "remaining binding [%]": 100}
{"Compound": "c1ccc(N2CCN(Cc3nc4ccccc4[nH]3)CC2)nc1", "target": "LRRK2", "test": "binding, competition with immobilised ligand", "conditions": "1 µM", "remaining binding [%]": 99}
{"Compound": "COc1cnc(Nc2cccc(S(N)(=O)=O)c2)nc1N1CCN(c2ccccc2)CC1", "target": "LRRK2 G2019S", "test": "binding, competition with immobilised ligand", "conditions": "1 µM", "remaining binding [%]": 95}
{"Compound": "c1cncc(-c2cccc(Nc3nccc(NC4CCCCC4)n3)c2)c1", "target": "LRRK2", "test": "binding, competition with immobilised ligand", "conditions": "10 µM", "remaining binding [%]": 49}
{"Compound": "F[C@@H]1CCN(c2nccc(-c3cnn4ncccc34)n2)C1", "target": "LRRK2 G2019S", "test": "binding", "conditions": "1 µM", "remaining binding [%]": 100}
{"Compound": "CS(=O)(=O)NCC[C@H](NC(=O)c1cncc2c1cnn2-c1ccc(F)cc1)c1ccnc(S(C)(=O)=O)c1", "target": "LRRK2", "test": "cell-free assay, competition with immobilised ligand", "conditions": "1 µM", "remaining binding [%]": 86}
{"Compound": "O=C(c1ccc(Nc2ncc(Cl)c(-c3ccc(Cl)s3)n2)cc1)N1CCC(N2CCCC2)CC1", "target": "LRRK2 G2019S", "test": "binding, competition with immobilised ligand", "conditions": "1 µM", "remaining binding [%]": 1.1}
{"Compound": "O=C(Nc1c[nH]nc1C(=O)NC1CCNCC1)c1cc(F)cc(F)c1", "target": "LRRK2 G2019S", "test": "binding, competition with immobilised ligand", "conditions": "1 µM", "remaining binding [%]": 93}
{"Compound": "Cc1cnc(Nc2ccc(C(=O)N3CCC(N4CCCC4)CC3)cc2)nc1-c1cc2ccccc2s1", "target": "LRRK2 G2019S", "test": "binding, competition with immobilised ligand", "conditions": "1 µM", "remaining binding [%]": 2.8}
{"Compound": "CN([C@@H]1CCc2c(CC(=O)O)c3cc(S(C)(=O)=O)ccc3n2C1)S(=O)(=O)c1ccc(F)cc1", "target": "LRRK2 G2019S", "test": "cell-free assay, competition with immobilised ligand", "conditions": "1 µM", "remaining binding [%]": 100}
{"Compound": "CN(CCCC(F)(F)F)c1nccc(-c2cnn3ncccc23)n1", "target": "LRRK2 G2019S", "test": "binding", "conditions": "1 µM", "remaining binding [%]": 100}
{"Compound": "Nc1ncc2c(n1)-c1c([nH]c3ccc(C#CC4CC4)cc13)CCCC2", "target": "LRRK2 G2019S", "test": "binding, competition with immobilised ligand", "conditions": "1 µM", "remaining binding [%]": 83}
{"Compound": "O=C(c1ccc(Nc2nccc(-c3cc4ccccc4s3)n2)cc1)N1CCC(N2CCCC2)CC1", "target": "LRRK2 G2019S", "test": "binding, competition with immobilised ligand", "conditions": "1 µM", "remaining binding [%]": 16}
{"Compound": "COc1ccnn2ncc(-c3ccnc(N(C)C)n3)c12", "target": "LRRK2 G2019S", "test": "binding", "conditions": "1 µM", "remaining binding [%]": 100}
{"Compound": "C[C@@H](c1ccc(-n2cnc3c(N)ncnc32)cc1)N1CCc2nn(C)c(Cc3ccccc3)c2C1=O", "target": "LRRK2 G2019S", "test": "binding, competition with immobilised ligand", "conditions": "0.1 µM", "remaining binding [%]": 92}
{"Compound": "CNCc1ccccc1-c1csc([C@@H](C)Nc2nc(C)nc3cc(OC)c(OC)cc23)c1", "target": "LRRK2 G2019S", "test": "cell-free assay, competition with immobilised ligand", "conditions": "1 µM", "remaining binding [%]": 72}
{"Compound": "CN(C)c1nccc(-c2cnn3ncccc23)n1", "target": "LRRK2", "test": "binding", "conditions": "1 µM", "remaining binding [%]": 90}
